ChEMBL document CHEMBL1137352, “Design and synthesis of novel isoquinoline-3-nitriles as orally bioavailable Kv1.5 antagonists for the treatment of atrial fibrillation” (J Med Chem, 2006)
One block for each compound: values may come before it. Active and inactive are the calls of the source. No cut-off for these calls is given here.

Legend:
[1] = target: Potassium voltage-gated channel subfamily A member 5 (Homo sapiens, UniProt P22460); assay: Antagonist activity at human Kv1.5 channel expressed in CHO cell membrane by HT clamp assay; format: functional, cell-based
Method in brief: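 IC50 from 10-point concentration-response curves by HT-clamp voltage clamp, 3-4 cells per point. A reference Kv1.5 antagonist was run as positive control.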

Rattus norvegicus [2] = organism: Rattus norvegicus; assay: Increase in atrial refractory period in surgically instrumented rat electrophysiology model; format: functional, organism-based; conditions: Cardiac atrium
[3] = target: Voltage-gated inwardly rectifying potassium channel KCNH2 (Homo sapiens, UniProt Q12809); assay: Binding affinity to hERG potassium channel
Rattus norvegicus [4] = organism: Rattus norvegicus; assay: Effect on AV node refractory period in surgically instrumented rat electrophysiology model at 35 uM; format: functional, organism-based
Rattus norvegicus [5] = organism: Rattus norvegicus; assay: Increase in ventricular refractory period in surgically instrumented rat electrophysiology model; format: functional, organism-based; conditions: Cardiac ventricle
[6] = Clearance in rat; format: ADME, organism-based; conditions: in vivo
[7] = Bioavailability in rat; format: ADME, organism-based; conditions: in vivo
Rattus norvegicus [8] = organism: Rattus norvegicus; assay: Increase in AV node refractory period in surgically instrumented rat electrophysiology model; format: functional, organism-based
Rattus norvegicus [9] = organism: Rattus norvegicus; assay: Increase in atrial refractory period in surgically instrumented rat electrophysiology model; conditions: Cardiac atrium
[10] = Volume of distribution in rat; format: ADME, organism-based; conditions: in vivo, read-out: Vdss
Canis familiaris [11] = organism: Canis familiaris; assay: Increase in atrial refractory period in dog electrophysiology model; format: functional, organism-based; conditions: Canis lupus familiaris; Cardiac atrium
Canis familiaris [12] = organism: Canis familiaris; assay: Effect on ventricular refractory period in dog electrophysiology model; format: functional, organism-based; conditions: Canis lupus familiaris; Cardiac ventricle

Chain of Voltage-gated inwardly rectifying potassium channel KCNH2 (Q12809 whole entry): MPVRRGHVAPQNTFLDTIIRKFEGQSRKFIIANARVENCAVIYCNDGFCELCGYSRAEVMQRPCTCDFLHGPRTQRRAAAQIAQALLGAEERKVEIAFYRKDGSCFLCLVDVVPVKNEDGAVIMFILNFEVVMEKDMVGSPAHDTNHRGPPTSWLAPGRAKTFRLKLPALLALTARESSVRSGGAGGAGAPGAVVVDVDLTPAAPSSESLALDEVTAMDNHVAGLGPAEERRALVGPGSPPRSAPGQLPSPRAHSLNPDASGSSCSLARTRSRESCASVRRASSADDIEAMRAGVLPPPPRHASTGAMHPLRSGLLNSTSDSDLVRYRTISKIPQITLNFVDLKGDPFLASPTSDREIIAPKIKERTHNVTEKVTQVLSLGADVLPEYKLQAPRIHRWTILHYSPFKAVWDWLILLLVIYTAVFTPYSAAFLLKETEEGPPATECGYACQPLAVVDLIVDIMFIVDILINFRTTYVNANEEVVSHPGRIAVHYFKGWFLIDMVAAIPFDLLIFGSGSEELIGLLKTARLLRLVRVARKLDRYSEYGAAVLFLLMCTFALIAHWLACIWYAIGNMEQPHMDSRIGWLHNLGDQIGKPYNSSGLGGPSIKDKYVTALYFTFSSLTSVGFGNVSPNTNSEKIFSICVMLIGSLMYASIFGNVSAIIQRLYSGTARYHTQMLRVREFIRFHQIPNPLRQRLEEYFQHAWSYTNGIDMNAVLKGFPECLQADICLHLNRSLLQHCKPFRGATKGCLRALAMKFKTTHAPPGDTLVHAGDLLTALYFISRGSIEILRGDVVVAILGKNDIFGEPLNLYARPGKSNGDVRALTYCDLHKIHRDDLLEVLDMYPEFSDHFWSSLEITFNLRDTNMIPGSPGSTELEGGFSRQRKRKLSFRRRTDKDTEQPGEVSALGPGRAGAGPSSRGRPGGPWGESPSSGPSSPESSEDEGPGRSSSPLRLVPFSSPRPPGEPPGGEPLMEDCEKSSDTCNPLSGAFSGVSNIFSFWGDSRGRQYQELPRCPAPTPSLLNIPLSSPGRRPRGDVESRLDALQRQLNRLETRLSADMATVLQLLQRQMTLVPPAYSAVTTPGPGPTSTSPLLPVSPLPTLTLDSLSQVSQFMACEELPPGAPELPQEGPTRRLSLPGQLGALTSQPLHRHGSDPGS
Chain of Potassium voltage-gated channel subfamily A member 5 (P22460 whole entry): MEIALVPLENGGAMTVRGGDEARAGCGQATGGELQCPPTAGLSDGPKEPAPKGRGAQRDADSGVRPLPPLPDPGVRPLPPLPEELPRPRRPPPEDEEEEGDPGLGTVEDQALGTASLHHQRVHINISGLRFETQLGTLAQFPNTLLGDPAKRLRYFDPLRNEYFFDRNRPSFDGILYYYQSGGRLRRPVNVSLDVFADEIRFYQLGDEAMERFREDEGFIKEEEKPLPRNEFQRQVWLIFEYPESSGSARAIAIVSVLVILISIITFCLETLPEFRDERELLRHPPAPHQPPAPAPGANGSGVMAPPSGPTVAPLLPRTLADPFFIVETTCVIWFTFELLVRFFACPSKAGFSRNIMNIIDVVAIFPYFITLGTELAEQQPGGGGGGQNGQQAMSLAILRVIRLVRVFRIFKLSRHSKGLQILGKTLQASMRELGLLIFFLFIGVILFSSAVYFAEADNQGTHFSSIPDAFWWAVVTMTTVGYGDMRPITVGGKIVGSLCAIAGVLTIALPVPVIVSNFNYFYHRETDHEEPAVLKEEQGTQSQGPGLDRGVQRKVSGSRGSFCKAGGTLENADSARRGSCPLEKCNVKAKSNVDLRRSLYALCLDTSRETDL

SMILES: COc1ccc2c(=O)n(CC(O)CO)c(C#N)c(-c3cccc(F)c3)c2c1 (centres undefined)
IC50 [1]: 0.87 µM
IC50 [3]: 33.5 µM

SMILES: COc1ccc2c(=O)n(C[C@H](O)CO)c(C#N)c(-c3ccccc3)c2c1
Activity (Rattus norvegicus [2]): Active
Activity (Rattus norvegicus [4]): inactive
Activity (Rattus norvegicus [5]): Active

SMILES: COc1ccc2c(NC[C@H](O)CO)nc(C#N)c(-c3ccccc3)c2c1
Activity (Rattus norvegicus [8]): Active
IC50 [3]: 15 µM
Activity (Rattus norvegicus [9]): Active

SMILES: COc1ccc2c(=O)n(CCO)c(C#N)c(-c3cccc(F)c3)c2c1
IC50 [1]: 0.69 µM

SMILES: COc1ccc2c(C(=O)NCCO)nc(C#N)c(-c3ccccc3)c2c1
Activity (Rattus norvegicus [2]): Active
Activity (Canis familiaris [11]): Active
Activity (Canis familiaris [12]): inactive
IC50 [3]: > 30 µM

SMILES: COc1ccc2c(=O)n(CC(O)CO)c(C#N)c(-c3cccc(C(F)(F)F)c3)c2c1 (centres undefined)
IC50 [1]: 0.25 µM

The next lines start with results.

IC50 [1]: 0.26 µM
SMILES: COc1ccc2c(-n3cnc(C)c3)nc(C#N)c(-c3cccc(F)c3)c2c1
Activity (Rattus norvegicus [2]): Active

IC50 [1]: 0.19 µM
clearance [6]: 26 mL/min/kg
bioavailability [7]: 11%
SMILES: COc1ccc2c(=O)n(C)c(CN(C)C)c(-c3ccccc3)c2c1
IC50 [3]: 5.3 µM

IC50 [1]: 0.79 µM
SMILES: COCCN(C)CCn1c(C#N)c(-c2cccc(F)c2)c2cc(OC)ccc2c1=O

IC50 [1]: 0.12 µM
SMILES: COc1ccc2c(=O)n(CC(CO)NCc3cccnc3)c(C#N)c(-c3ccccc3)c2c1 (centres undefined)
IC50 [3]: 10 µM

IC50 [1]: 0.16 µM
Vd [10]: 1.7 L/kg
clearance [6]: 13 mL/min/kg
bioavailability [7]: 67%
SMILES: COc1ccc2c(OC[C@H](O)CO)nc(C#N)c(-c3ccccc3)c2c1
IC50 [3]: 20.5 µM
Activity (Rattus norvegicus [9]): Active
